Data reported in the EternaBench riboswitch data.

Test system: MS2 coat protein
Assay: apparent Kd, MS2 coat protein; higher = weaker binding; RNA-MaP array; FMN 200 µM where present
Procedure, shortened: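 Each design was made on Illumina sequencing-chip clusters by stalled E. coli RNA polymerase and titrated with SNAP-549-labelled MS2 coat protein from 0.7 or 1.5 nM, doubling to 3 µM, in the absence and then the presence of constant ligand. The buffer was 100 mM Tris-HCl pH 7.5, 80 mM KCl, 4 mM MgCl2, BSA, DTT, yeast tRNA and Tween-20. The apparent Kd is the median of filtered per-cluster fits of binding curves, with green signal normalised to red-channel RNA signal and control-cluster median Fmax.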

[1] = designed as: ON switch for flavin mononucleotide, no ligand
[2] = ligand present: flavin mononucleotide, designed as: ON switch for flavin mononucleotide
[3] = designed as: OFF switch for flavin mononucleotide, no ligand
[4] = ligand present: flavin mononucleotide, designed as: OFF switch for flavin mononucleotide

Sequence | apparent Kd [1] [nM] | apparent Kd [2] [nM] | apparent Kd [3] [nM] | apparent Kd [4] [nM]
AGCGGGUGGGUAGGAUAUGGCUAUGUCUCAUUGCUAGAAGGACCAGCUGCUACAUGAGGAUCACCCAUGUCGUAGUGCACCCAG | 195 | 12.7 | – | –
AGCGUACAAGCUGACAUGAGGAUCACCCAUGUGGUCUCAUGCGAGGAUAUCGGGAAGGAGGAUUCCGAGAAGGUGCGGUGAGCC | 275 | 44.9 | – | –
AGCUACGUUUCGUAGCAGCUAGGUGAGGAUAUUCAAAAUUUCACAUGAGGAUCACCCAUGUAUGUGAAGAAGGCGCCUAGAAAG | 7.29 | 4.74 | – | –
AGCUAGCUAGGAUAUGCGUAAAUGUCGAAAGACGUAUUGGGACAUGAGGAUCACCCAUGUAGAAGGAGCUAGCA | – | – | 29.1 | 54.5
AGCUAGUGAGGAUAUACGAACAUGUCAAAAGACUGUAAGGGACAUGAGGAUCACCCAUGUAGAAGGCACUAGCA | – | – | 45.2 | 384
AGCUGUGGCCGAGGAUAUCUAACUUCAAUAACCGAAAUAUAAUCGGACAUGAGGAUCACCCAUGUAGAGAAGGCGGUCUCAGCA | – | – | 15.2 | 20.1
AGCUGUGGCCGAGGAUAUCUAUCCCAAAUAACCGAAAUAUAAUCGGACAUGAGGAUCACCCAUGUAGAGAAGGCGGUCUCAGCA | – | – | – | 35.1
AGCUGUGGCCGAGGAUAUCUAUCUCAAAUAACCGAAAUAUAAUCGGACAUGAGGAUCACCCAUGUAGAGAAGGCGGUCUCAGCA | – | – | 14.5 | 26.1
AGCUGUGGCCGAGGAUAUCUGAACCUUCAAACCGAAAUAUAAUCGGACAUGAGGAUCACCCAUGUAGAGAAGGCGGUCUCAGCA | – | – | 12 | 22.6
AGCUGUGGCCGAGGAUAUCUGUCCCAUAAAACCGAAAUAUAAUCGGACAUGAGGAUCACCCAUGUAGAGAAGGCGGUCUCAGCA | – | – | 44.1 | 70.7
AGCUGUGGCCGAGGAUAUCUGUCUCAUAAAACCGAAAUAUAAUCGGACAUGAGGAUCACCCAUGUAGAGAAGGCGGUCUCAGCA | – | – | 21.3 | 83.7
AGGAAACAUGAGGAUCACCCAUGUAAAAGGUGGGUAGGAUAUGCGAAAAGAAAAAGAAAAGCAGAAGGGCCAAGAA | 101 | 47.4 | – | –
AGGAGACAUGAGGAUCACCCAUGUGCACGGUGAAGAGGAUAUGUGCGUGGAGAGACACGGACAGAAGGCUUAAGAA | 65.3 | 33 | – | –
AGGCGAGUAGGAUAUGCAUAUUUACAGGAAAGCUGGAUGGUACAUGAGGAUCACCCAUGUAGAAGGGCUCUGAA | – | – | 18.7 | 20.7
AGGCGAGUAGGAUAUGCGUUUUUACGGGAAAGCUGGAUGGUACAUGAGGAUCACCCAUGUAGAAGGGCUCUGAA | – | – | 23.4 | 21.8
AGGGCAACAGGAUAUCAUACAAUCUACAUGAGGAUCACCCAUGUGCCUCUUUUCAUACUGUGAGAAGGGUUGUCGG | – | – | 64.8 | 63.8
AGGGCUGCUCAGGAUAUCCGUAAAAGCCGAGAAGGAGAAGGGAGCACAUGAGGAUCACCCAUGUGAUCCGAAAA | – | – | 21.6 | 44
AGGGUACAUGAGGAUCACCCAUGUGGGUCGGUCGCAGGAUAUGCCCGUGGGCGCUGGCGGGCAGAAGGGUGCCGAA | 313 | 45 | – | –
AGGUAAACCACAGGAUAUGGCUAGCAUAGCUAGCCAGAAGGGUGGUCGUAACCAUGUAAAUACAUGAGGAUCACCCAUGUAUCC | 89.8 | 36 | – | –
AGGUAACAUGAGGAUCACCCAUGUCAGGAUAUCAGUAAGAUGAGUAUAGAAUAGAGUAUGAGAAGGGACUAUAU | – | – | 36.5 | 28.6
AGGUAAGAGUUAAUUGUGACGGUGAGAAGGCAAAAGGUUGUGAUUAACAUGAGGAUCACCCAUGUUGAGGAUAUCACCACCUUC | – | – | 6.95 | 8.81
AGGUACAUGAGGAUCACCCAUGUAAGAGACCUCAUGCGAUGUAGAAGGAUUAUCCGAGAAGAGGAAUAGGAUAUACAUGAGAAA | – | – | 158 | 127
AGGUCAACCACAGGAUAUGGCUAGCAUAGCUAGCCAGAAGGGUGGUCGUAUCCAUGUAAAUACAUGAGGAUCACCCAUGUAUCC | 283 | 79.1 | – | –
AGGUGCACAGGAUAUACAUGAGGAUCACCCAUGUGCCAACUGUGCGCUGGUCCUUUAUGUAGAAGGGUGCGUCC | – | – | 22.1 | 15.8
AGGUGUAGAGGAUAUCUCUUCUCUCACAUGAGGAUCACCCAUGUUCUAAAGUCCAAGGAGAGAGAAGGCUACACCA | – | – | 19.8 | 15.6
AGUAAGAUGCAGAAGGUGCCAGCGAGAGCUGCACAUGAGGAUCACCCAUGUUGUCGGUGACGACGCAAGGAUAUGCAUCUUACA | 24.5 | 6.87 | – | –
AGUAAGAUGCAGAAGGUGUUAGCUAGAGCUACGACAUGAGGAUCACCCAUGUACUAGAAACAGUACAAGGAUAUGCAUCUUACG | 16.6 | 6.47 | – | –
AGUACUCAAAGAGUACCAAUACGAACAUGAGGAUCACCCAUGUAGGAUAUGCUACUCAAAGAGUAGCAGAAGGACAUGUGCCUA | – | – | 18.2 | 82.3

Sequence | apparent Kd [1] [nM] | apparent Kd [2] [nM] | apparent Kd [3] [nM] | apparent Kd [4] [nM]
AGUAGUUCAGGAUAUGAUGUAUGUUACAUGAGGAUCACCCAUGUAGGUCCUUGAAUUGUAUCAGAAGGGAAUAUCU | – | – | 258 | 281
AGUAUGUACGCAGGAUAUACAUGAGGAUCACCCAUGUGGAACAGUGUAGUACUAGUUGAUCCUCAGUAGAAGGGCGGUCGAAUA | – | – | 63.6 | 46.4
AGUCGUCAAGGAUAUAUAGUGAAGCACAAGCAGUGCCCUCUACAUGAGGAUCACCCAUGUAGAAGGUGGCGACU | – | – | 15.6 | 14.2
AGUGGACAUGAGGAUCACCCAUGUAUGCUGGCAUGAGGAUAUCCGAUUCGUUUCGACUAAGGAGAAGGCAUAGCCC | 97.2 | 31.3 | – | –
AGUGUCAUCGAGAAGGCCUCAACAUGAGGAUCACCCAUGUUGGAAUAUGGGAGGAUAUCGAUGAUACAGCUACGUUUCGUAGCA | 10.2 | 5.04 | – | –
AGUGUCAUCGAGAAGGCCUCAACAUGAGGAUCACCCAUGUUGUAAUAUGGGAGGAUAUCGAUGAUACAGCUACGUUUCGUAGCU | 18.9 | 5.65 | – | –
AGUGUGUGGCAGGAUAUGCUGUUGAUUGGUGAAGCAGAAGGGUCUACAUGAGGAUCACCCAUGUAAGCGGUUGA | – | – | 53.1 | 225
AGUUAAUAUCGAGGAUAUGUCUAGACACAUGAGGAUCACCCAUGUAUGUGUAUAGAAGGCGAAAUUAAAAGCAUGUUACAUGCA | 31.1 | 19.5 | – | –
AGUUCCUCCGCAGGAUAUGUGCUCUUUACCACAUGAGGAUCACCCAUGUCAGCCUACACGGCGAGACAGAAGGGUGGUGGUGCC | 96 | 157 | – | –
AUAAAUCAUGUAGGAUAUGCGUGGCGAAGCUAUGCAGAAGGACAUGAGGAUCACCCAUGUCUAUCCGUCUGCGUACAGACGGAA | – | – | 26.2 | 216
AUAAAUCAUGUAGGAUAUGCGUGGCGAAGCUAUGCAGAAGGACAUGAGGAUCACCCAUGUCUUUCCGUCUGCGUACAGACGGGA | – | – | 30.9 | 225
AUAAGGUUCUUCAAGGUGCUACAUGAGGAUCACCCAUGUGAGAGAAGGGCCCGUGGACUUGGAGGGUAGGAUAUCUCCAUGCGU | – | – | 8.32 | 10.1
AUAAGUUCGUCAGGAUAUACAUGAGACAGUAAUGUUUCAGGUAUGAUCACAUGAGGAUCACCCAUGUAGAAGGGACGAGCUUAU | – | – | 6.48 | 20.6
AUAAUAGAGUCAGGAUAUGGACAUGAGGAUCACCCAUGUGCAGGGAUCCUCCCAGAAGGGACAUCUAAACAAAAGGCGCUAUCC | – | – | 307 | 147
AUAAUUUUAUUUUUCCCAAGAAUCAGAAGGCGUUACAUGAGGAUCACCCAUGUUUUGUAUAGUAACGAGGAUAUGAUAUGGUUA | – | – | 15.2 | 14.7
AUACAACAUGAGGAUCACCCAUGUGAGGAUAUGCGAUACAUCAUCAUCAUCAUCAAUCGCAGAAGGCACAACAU | – | – | 50.2 | 55
AUACACUUAGUGAGGAUAUCGUUUUCUUUACGGAUCGAGAAGGCACAUGAGGAUCACCCAUGUUUGACGUGAAU | – | – | 21.4 | 68.9
AUACAUGAGGAUCACCCAUGUAAUUAAUUAACUAGUAAGAUCUAGGAUAUCAGCUCGUUUAGAGCUGAGAAGGAGAUCACAUGU | 36.8 | 15.6 | – | –
AUACAUGAGGAUCACCCAUGUUACUGGGUCUUAAUAGAUCGUAGAAGGAUGUUAUUAUAAAUUUCAUAGGAUAUACUAUUUUGU | – | – | 61.1 | 38.6
AUACAUGAGGAUCACCCAUGUUACUGGGUCUUUUUAGAACGUAGAAGGAUGUUUUUAUAAAUAACAUAGGAUAUACAAUAUUGU | – | – | 59.6 | 49.9
AUACUCAUGUAAGGAUAUGCAGCCGUUUCGGCUGCAGAAGGUACUAUAAUACAUGAGGAUCACCCAUGUCCCUCGCAUUGCGAG | 657 | 85.9 | – | –
AUAGAAGACUAGAAGGAGGUUUAAUAAUAUUGUCGAGGUAUUGUUGAAUUUAGGAUAUGGGACAUGAGGAUCACCCAUGUUUUG | 24 | 16.2 | – | –
AUAGAAGUCUAGAAGGACCUAGCUGUAUACCAUCAGGUAUAUACGCUAGGUAGGAUAUGGGACAUGAGGAUCACCCAUGUGUUG | 48 | 22.6 | – | –
AUAGGUCAAGGAUAUACAUGAGGAUCACCCAUGUAAAUAACUCCAUCCAACUCCACAAGUAGAAGGUGAAAUAA | – | – | 17 | 16.5
AUAUAUAGUGUGAGGAUAUGCUGGUCCUUGGAUCAGCAGAAGGCACAUGAGGAUCACCCAUGUAGUUUAUUUUU | – | – | 24.5 | 102
AUAUAUAUAUCAGGAUAUGGACAGGCCUGUCCGUAUUGAGACAGUAACAUGAGGAUCACCCAUGUCCAGAAGGGAUAUAUAUAU | – | – | 51.5 | 59.2
AUAUAUCAUACAGGAUAUACAUGAGGAUCACCCAUGUGUUCUCCAUAAUUGACACCAAUUAUGCUGUAGAAGGGUAUGAUAUAU | – | – | 22.3 | 151
